In test [1] the test system is HT-29. The test is described as follows: Cytotoxicity against COX-2 positive human HT-29 cells transfected with CD44v6shRNA assessed as growth inhibition after 48 hrs by MTT assay. Conditions: HT-29, 48 h. The class given is functional, cell-based.
For test [2], the system named is HCA-7. The test is described as follows: Inhibition of hyaluronan-induced CD44v6 in human HCA-7 cells transfected with Has2cDNA assessed as downregulation of COX-2 protein expression at 50 uM after 24 hrs by Western blotting analysis. The class given is cell-based. The procedure, abridged:
(§1)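 HCA7 cells were transiently transfected with Has2 cDNA, grown 72 h, then treated for 24 h. Western blots were probed for CD44v6, COX-1, COX-2 and 5-LOX, with longer exposures used to show COX-2 and 5-LOX. The same blot was reprobed for β-tubulin as a loading control.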

Test [3] deals with HCA-7. The test is described as follows: Inhibition of hyaluronan-induced CD44v6 in human HCA-7 cells transfected with Has2cDNA assessed as downregulation of 5-LOX protein expression at 50 uM after 24 hrs by Western blotting analysis. In kind it is cell-based. An outline of the steps: as §1
A short description of test [4]: Cytotoxicity against COX-2 positive mouse APC10.1 cells transfected with CD44v6shRNA overexpressing HAS-2 assessed as growth inhibition after 48 hrs by MTT assay. In kind it is functional, cell-based.
The test system of a further test is SW480. Put plainly: Cytotoxicity against COX-2 negative human SW480 cells assessed as growth inhibition by CellTiter-96 AQueous assay. In kind it is functional, cell-based.
Test [5] is described as follows: Cytotoxicity against COX-2 positive human HCA-7 cells assessed as growth inhibition by CellTiter-96 AQueous assay. The class given is functional, cell-based.
In test [6] the test system is HCA-7. Put plainly: Inhibition of hyaluronan-induced CD44v6 in human HCA-7 cells transfected with Has2cDNA assessed as downregulation of COX-1 protein expression at 50 uM after 24 hrs by Western blotting analysis. The class given is cell-based. An outline of the steps: as §1
Test [7] in a line: Cytotoxicity against COX-2 positive human HCA-7 cells transfected with CD44v6shRNA assessed as growth inhibition after 48 hrs by MTT assay. The class given is functional, cell-based. Conditions: HCA-7, 48 h.
Test [8] relates to HT-29. The test is described as follows: Cytotoxicity against COX-2 positive human HT-29 cells assessed as growth inhibition by CellTiter-96 AQueous assay. The class given is functional, cell-based.
Test [9] can be described thus: Cytotoxicity against COX-2 positive mouse APC10.1 cells overexpressing HAS-2 assessed as growth inhibition by CellTiter-96 AQueous assay. In kind it is functional, cell-based.
Test [10] deals with T1, Prostaglandin G/H synthase 1 (Ovis aries, UniProt P05979).
T1 sequence (P05979 whole entry): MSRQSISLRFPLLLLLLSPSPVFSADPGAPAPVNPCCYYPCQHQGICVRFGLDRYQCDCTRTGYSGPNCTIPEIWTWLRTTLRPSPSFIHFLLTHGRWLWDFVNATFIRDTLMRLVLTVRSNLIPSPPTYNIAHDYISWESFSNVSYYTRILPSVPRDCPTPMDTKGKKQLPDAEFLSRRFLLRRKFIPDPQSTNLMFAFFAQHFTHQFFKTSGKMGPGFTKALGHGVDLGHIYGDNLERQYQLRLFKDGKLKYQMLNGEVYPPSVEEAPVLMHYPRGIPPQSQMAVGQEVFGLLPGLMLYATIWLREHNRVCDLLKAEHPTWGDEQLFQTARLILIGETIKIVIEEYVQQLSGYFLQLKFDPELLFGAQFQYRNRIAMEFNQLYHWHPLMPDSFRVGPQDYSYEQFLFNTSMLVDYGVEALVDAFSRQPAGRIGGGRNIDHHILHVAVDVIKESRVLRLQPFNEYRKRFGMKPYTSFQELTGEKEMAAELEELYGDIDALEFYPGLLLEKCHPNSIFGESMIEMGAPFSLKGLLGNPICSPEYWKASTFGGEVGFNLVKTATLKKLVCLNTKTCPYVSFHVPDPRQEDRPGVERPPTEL
Put plainly: Inhibition of ram seminal vesicle COX-1 assessed as conversion of arachidonic acid to PGH2. The procedure, abridged:
(§2)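 Assays used enzyme immobilized in ELISA plates, with activity read by ELISA. IC50 values are given in µM.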

A short description of test [11]: Downregulation of hyaluronan-induced CD44v6 protein expression in human HCA-7 cells transfected with Has2cDNA at 5 uM after 24 hrs by Western blotting analysis. The class given is functional, cell-based. An outline of the steps:
as §1

For test [12], the system named is HCA-7. Put plainly: Inhibition of hyaluronan-induced CD44v6 in human HCA-7 cells transfected with Has2cDNA assessed as downregulation of 5-LOX protein expression at 5 uM after 24 hrs by Western blotting analysis. In kind it is cell-based. An outline of the steps:
as §1

Test [13] can be described thus: Ratio of IC50 for COX-2 positive mouse APC10.1 cells overexpressing HAS-2 to IC50 for COX-2 positive mouse APC10.1 cells transfected with CD44v6shRNA overexpressing HAS-2. The class given is functional.
Test [14] can be described thus: Ratio of IC50 for COX-2 positive human HCA-7 cells to IC50 for COX-2 positive human HCA-7 cells transfected with CD44v6shRNA. The class given is functional.
Test [15] deals with HT-29. The test is described as follows: Ratio of IC50 for COX-2 positive human HT-29 cells to IC50 for COX-2 positive human HT-29 cells transfected with CD44v6shRNA. In kind it is functional.
In test [16] the target is T2, Prostaglandin G/H synthase 2 (Homo sapiens, UniProt P35354).
T2 sequence (P35354 whole entry): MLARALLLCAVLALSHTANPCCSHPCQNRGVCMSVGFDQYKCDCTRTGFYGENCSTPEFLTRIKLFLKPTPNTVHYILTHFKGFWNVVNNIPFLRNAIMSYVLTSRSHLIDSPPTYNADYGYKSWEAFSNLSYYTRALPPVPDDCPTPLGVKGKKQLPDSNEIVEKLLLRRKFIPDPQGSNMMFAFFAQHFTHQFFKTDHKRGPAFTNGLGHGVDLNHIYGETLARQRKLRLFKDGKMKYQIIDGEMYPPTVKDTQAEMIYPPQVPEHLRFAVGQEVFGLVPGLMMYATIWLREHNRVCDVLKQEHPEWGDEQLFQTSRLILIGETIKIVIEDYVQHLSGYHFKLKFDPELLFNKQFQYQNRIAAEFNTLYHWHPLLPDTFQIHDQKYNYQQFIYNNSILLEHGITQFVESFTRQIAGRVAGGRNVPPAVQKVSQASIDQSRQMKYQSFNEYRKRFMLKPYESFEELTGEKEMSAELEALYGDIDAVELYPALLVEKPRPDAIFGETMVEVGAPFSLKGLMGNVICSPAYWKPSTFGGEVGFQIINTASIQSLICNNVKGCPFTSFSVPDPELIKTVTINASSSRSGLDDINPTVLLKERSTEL
The test is described as follows: Inhibition of COX-2 (unknown origin) by ELISA.

Test [17] relates to HCA-7. The test is described as follows: Inhibition of hyaluronan-induced CD44v6 in human HCA-7 cells transfected with Has2cDNA assessed as downregulation of COX-2 protein expression at 5 uM after 24 hrs by Western blotting analysis. In kind it is cell-based. The procedure, abridged:
as §1

The target in test [18] is T3, Polyunsaturated fatty acid 5-lipoxygenase (Homo sapiens, UniProt P09917).
T3 sequence (P09917 whole entry): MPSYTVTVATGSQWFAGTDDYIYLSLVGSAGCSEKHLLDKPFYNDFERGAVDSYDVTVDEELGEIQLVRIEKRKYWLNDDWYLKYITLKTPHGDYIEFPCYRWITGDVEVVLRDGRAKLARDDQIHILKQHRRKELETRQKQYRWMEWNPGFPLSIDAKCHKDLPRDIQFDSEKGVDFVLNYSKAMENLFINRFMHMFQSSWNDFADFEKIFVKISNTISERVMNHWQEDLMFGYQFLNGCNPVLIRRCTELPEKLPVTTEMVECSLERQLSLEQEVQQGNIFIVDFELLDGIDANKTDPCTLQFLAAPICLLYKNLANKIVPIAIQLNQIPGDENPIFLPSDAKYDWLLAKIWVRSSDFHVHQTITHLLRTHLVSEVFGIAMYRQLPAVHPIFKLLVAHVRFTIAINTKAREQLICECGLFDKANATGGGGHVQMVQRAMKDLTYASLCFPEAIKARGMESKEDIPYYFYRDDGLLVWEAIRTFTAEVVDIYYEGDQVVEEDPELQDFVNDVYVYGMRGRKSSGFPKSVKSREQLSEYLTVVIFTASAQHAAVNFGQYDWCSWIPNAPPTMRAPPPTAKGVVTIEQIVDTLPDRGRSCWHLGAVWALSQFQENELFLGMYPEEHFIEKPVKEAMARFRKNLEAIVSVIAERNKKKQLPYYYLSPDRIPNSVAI
Put plainly: Inhibition of 5-LOX (unknown origin) by ELISA. The procedure, abridged: as §2

For test [19], the system named is HCA-7. Put plainly: Inhibition of hyaluronan-induced CD44v6 in human HCA-7 cells transfected with Has2cDNA assessed as downregulation of COX-1 protein expression at 5 uM after 24 hrs by Western blotting analysis. The class given is cell-based. The procedure, abridged: as §1
The test system of test [20] is HCA-7. The test is described as follows: Cytotoxicity against human HCA-7 cells expressing COX-2, 5-LOX, CD44v6 assessed as growth inhibition after 24 hrs by MTT assay. The class given is functional, cell-based. The procedure, abridged:
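HCA7 and HIEC6 cells were exposed to a range of test concentrations for 24 h. Cytotoxicity was read by MTT assay and expressed as percent growth inhibition, with untreated cells set to 0% inhibition.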

Calls of active or inactive are those of the source. The rule behind the calls is not given here. Where only a bound is given, the exact number is not on record here.

The results in this text go back to ChEMBL document CHEMBL3098067, “Novel di-tertiary-butyl phenylhydrazones as dual cyclooxygenase-2/5-lipoxygenase inhibitors: synthesis, COX/LOX inhibition, molecular modeling, and insights into their cytotoxicities” (Bioorg Med Chem Lett, 2014).

For the molecule `CC1(C)Cc2c(-c3ccccc3)c(-c3ccc(Cl)cc3)c(CC(=O)O)n2C1` [LICOFELONE], the IC50 in the test with HT-29 [1] came to 21.1 µM; in [4] it was 23 µM; with SW480, 68 µM; in test [5], 60.9 µM; in [7] it was 18.5 µM; with HT-29 [8], 67 µM. In addition, the IC50 in [9] was found to be 70.6 µM; in test [10], 0.8 µM. In addition, the result in the test with HCA-7 [2], in the test with HCA-7 [3] and with HCA-7 [6] was Active.

Take `CC(C)(C)c1cc(/C=N/NC(=O)c2ccncc2)c(O)c(C(C)(C)C)c1`: the result (in test [11]; in the test with HCA-7 [12]; with HCA-7 [17]; with HCA-7 [19]) was Active. For the same molecule, the IC50 in the test on HT-29 [1] came to 0.71 µM; in test [4], 3 µM; in the test on SW480 it was 33.7 µM; in test [16], 7.11 µM; in test [5], 6.4 µM; in [7], 0.76 µM. Besides, the IC50 in test [18] was 6.25 µM; in the test on HT-29 [8], 5.8 µM; in test [9] it was 18.2 µM; in test [10], greater than 300 µM. Besides, the “Ratio IC50” value in test [13] is given as 6.1; in test [14], 8.4; in the test on HT-29 [15], 8.

With `CC(C)(C)c1cc(/C=N/NC(=O)c2ccccc2)c(O)c(C(C)(C)C)c1`, the outcome (in [11]; with HCA-7 [12]; in the test on HCA-7 [17]; in the test with HCA-7 [19]) was Active. Also, the IC50 turned out to be 0.85 µM with HT-29 [1]; 1.8 µM in test [4]; 35.7 µM in the test on SW480; 6.49 µM in test [16]; 4.3 µM in test [5]; 0.56 µM in test [7]. Besides, the IC50 in test [18] worked out at 5.88 µM; with HT-29 [8], 5.7 µM; in test [9] it was 11.9 µM; in test [10], 25.5 µM. In addition, the “Ratio IC50” value in test [13] was 6.1; in [14] it was 7.7; in the test on HT-29 [15], 6.7.

On to `Cc1ccc(-c2cc(C(F)(F)F)nn2-c2ccc(S(N)(=O)=O)cc2)cc1` [CELECOXIB], for which the result with HCA-7 [12], in the test with HCA-7 [17] and in the test with HCA-7 [19] was Active. Moreover, the IC50 in the test with HT-29 [1] is 0.7 µM; in test [4], 1.3 µM; in the test with SW480, 6.9 µM; in [5] it was 4.9 µM; in [7], 0.75 µM; in the test on HT-29 [8], 5.7 µM. Moreover, the IC50 in [9] was determined as 13.4 µM.

For `CC(C)(C)c1cc(/C=N/NC(=O)c2cccnc2)c(O)c(C(C)(C)C)c1`, the result (in [11]; with HCA-7 [12]; in the test with HCA-7 [17]; in the test with HCA-7 [19]) was Active. The IC50 with HT-29 [1] came out at 0.35 µM; in [4], 1.9 µM; with SW480, 37 µM; in test [16], 8.8 µM; in [5] it was 3.5 µM; in [7], 0.26 µM. The IC50 in test [18] is 5.55 µM; in the test on HT-29 [8] it was 4.3 µM; in test [9], 13.8 µM; in test [10], greater than 300 µM. In addition, the figures for the “Ratio IC50” value (in test [13]; in test [14]; in the test on HT-29 [15]) were 7.2, 14 and 12, respectively.

With `CC(C)(C)c1cc(C=O)c(O)c(C(C)(C)C)c1`, the “growth inhibition (GI)” value in the test with HCA-7 [20] is “Active”.

In the case of `NNC(=O)c1ccccc1O`, the “growth inhibition (GI)” value in the test on HCA-7 [20] was “Active”.
